Results as given in ChEMBL document CHEMBL1177719 (J Med Chem, 2010).
pIC50: −log10 of the molar value. Calls of active or inactive are those of the source. The rule behind the calls is not given here.

Legend:
RAW264.7 [1] = assay: Inhibition of LPS-induced iNOS expression in mouse RAW264.7 cells at 34 uM treated 15 mins before LPS challenge measured after 18 hrs by Western blotting; format: functional, cell-based
Outline: (§1)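 RAW 264.7 cells pretreated 15 min with compound (34 μM), then LPS 1 μg/mL for 18 h. Lysates (30 μg protein) run on 8% SDS-PAGE and transferred to PVDF. Blocked in 5% milk/TBST, probed for iNOS and COX-2 with HRP secondary, ECL detection, β-actin internal control. Band density relative to LPS-treated control; duplicate experiments.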

HL-60 = assay: Cell cycle arrest in human HL60 cells assessed as accumulation at sub-G1 phase at 34 uM after 24 hrs by flow cytometry; format: functional
Outline: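 HL-60 cells (2 × 10⁵/well) exposed to samples for 24 h, then stained with NIM-DAPI nuclear isolation medium. Read by flow cytometry under UV excitation; percentage of cells in subG₁ taken from the DNA histogram.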

RAW264.7 [2] = assay: Inhibition of LPS-induced COX2 expression in mouse RAW264.7 cells at 34 uM treated 15 mins before LPS challenge measured after 18 hrs by immunoblotting; format: functional, cell-based
Outline: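 RAW 264.7 cells pretreated with samples 15 min, then LPS 1 μg/mL for 18 h. Lysates (30 μg protein) run on 8% SDS-PAGE, transferred to PVDF, probed with primary and HRP secondary antibodies, ECL detection. β-actin internal control; band density quantified relative to the LPS-only control; duplicate experiment.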

HEK293 [3] = assay: Cytotoxicity against human HEK293 cells at 34 uM; format: cell-based; details: hek293, 34 µM
MCF7 = assay: Cellular uptake in human MCF7 cells assessed per millions cells at 50 uM after 24 hrs by LC/MS/MS analysis; format: ADME, cell-based; details: mcf7, 24 h
[4] = target: T1, Prostaglandin G/H synthase 1 (Ovis aries) (UniProt P05979); assay: Inhibition of sheep seminal vesicles COX1 assessed as PGE2 production at 34 uM after 10 mins by ELISA relative to control
T1 sequence (whole entry): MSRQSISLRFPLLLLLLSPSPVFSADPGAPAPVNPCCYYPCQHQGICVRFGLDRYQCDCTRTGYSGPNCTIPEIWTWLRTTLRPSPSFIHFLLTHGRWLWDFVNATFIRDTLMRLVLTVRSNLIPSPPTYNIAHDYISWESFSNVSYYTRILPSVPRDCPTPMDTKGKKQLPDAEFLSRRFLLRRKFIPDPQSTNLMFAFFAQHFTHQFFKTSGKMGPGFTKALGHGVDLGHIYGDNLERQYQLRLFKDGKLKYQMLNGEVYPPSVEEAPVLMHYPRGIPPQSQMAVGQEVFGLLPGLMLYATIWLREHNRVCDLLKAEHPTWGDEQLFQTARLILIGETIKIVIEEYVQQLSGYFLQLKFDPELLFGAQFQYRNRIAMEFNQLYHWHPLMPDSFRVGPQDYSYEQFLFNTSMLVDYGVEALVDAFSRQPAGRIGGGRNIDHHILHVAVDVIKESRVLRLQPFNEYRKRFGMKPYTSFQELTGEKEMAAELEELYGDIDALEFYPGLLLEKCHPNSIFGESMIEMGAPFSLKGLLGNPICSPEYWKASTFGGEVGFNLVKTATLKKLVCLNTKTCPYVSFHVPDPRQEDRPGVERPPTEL
Outline: (§2)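 Sheep seminal vesicle COX-1; reaction started with arachidonic acid, 10 min at room temperature, stopped with 27.8 μM indomethacin. PGE₂ quantified by competitive ELISA (PGE₂-acetylcholinesterase tracer, Ellman's reagent, 412 nm) against a PGE₂ standard curve. Result as % of solvent control; IC₅₀ from dose-response curves.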

[5] = target: T2, Prostaglandin G/H synthase 1 (Ovis aries, UniProt P05979); assay: Inhibition of sheep seminal vesicles COX1 assessed as PGE2 production after 10 mins by ELISA; outline: as §2
T2 sequence (P05979 whole entry): T1 sequence (whole entry)

HEK293 [6] = assay: Inhibition of TNF-alpha-induced NF-kappaB activity expressed in HEK293 cells at 34 uM after 48 hrs by luciferase reporter gene assay relative to control; format: cell-based
Outline: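 Stably transfected 293 cells carrying an NFκB response element–luciferase reporter, exposed to TNFα plus compound for 48 h, then assayed for luciferase. Activity expressed as % of TNFα-treated control. IC₅₀ from five serial dilutions, mean of two experiments.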

[7] = target: T3, Nitric oxide synthase, inducible (Mus musculus, UniProt P29477)
T3 sequence (P29477 whole entry): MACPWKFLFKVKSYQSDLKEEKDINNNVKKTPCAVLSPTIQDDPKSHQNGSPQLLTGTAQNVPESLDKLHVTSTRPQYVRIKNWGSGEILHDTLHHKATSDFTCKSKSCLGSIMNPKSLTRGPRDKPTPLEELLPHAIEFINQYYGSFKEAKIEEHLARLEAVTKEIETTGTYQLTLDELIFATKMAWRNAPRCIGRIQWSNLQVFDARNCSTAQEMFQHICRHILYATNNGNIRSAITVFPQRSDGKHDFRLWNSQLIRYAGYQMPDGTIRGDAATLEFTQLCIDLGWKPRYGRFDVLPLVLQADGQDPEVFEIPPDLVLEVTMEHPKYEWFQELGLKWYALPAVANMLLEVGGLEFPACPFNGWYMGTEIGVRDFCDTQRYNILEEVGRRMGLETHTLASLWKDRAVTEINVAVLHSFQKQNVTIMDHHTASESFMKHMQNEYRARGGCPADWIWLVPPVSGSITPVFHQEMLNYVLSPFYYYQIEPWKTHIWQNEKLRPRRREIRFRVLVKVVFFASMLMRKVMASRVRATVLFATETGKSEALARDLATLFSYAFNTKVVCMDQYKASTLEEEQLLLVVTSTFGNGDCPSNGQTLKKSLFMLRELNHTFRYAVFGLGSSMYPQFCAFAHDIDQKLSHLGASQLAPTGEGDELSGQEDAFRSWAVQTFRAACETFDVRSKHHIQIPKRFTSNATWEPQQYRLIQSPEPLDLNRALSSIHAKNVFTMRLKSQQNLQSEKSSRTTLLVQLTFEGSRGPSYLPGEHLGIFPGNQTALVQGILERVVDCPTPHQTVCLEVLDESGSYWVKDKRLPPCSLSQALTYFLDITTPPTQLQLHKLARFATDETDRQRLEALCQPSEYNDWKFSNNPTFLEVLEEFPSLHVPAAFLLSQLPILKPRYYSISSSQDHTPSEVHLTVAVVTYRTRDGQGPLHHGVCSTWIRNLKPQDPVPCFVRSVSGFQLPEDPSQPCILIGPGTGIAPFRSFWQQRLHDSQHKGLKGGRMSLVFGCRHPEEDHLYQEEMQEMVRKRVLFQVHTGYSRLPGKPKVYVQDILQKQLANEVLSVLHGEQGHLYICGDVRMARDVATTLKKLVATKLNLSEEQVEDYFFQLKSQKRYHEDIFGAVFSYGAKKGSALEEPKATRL

KB = assay: Cytotoxicity against human KB cells assessed as cell survival at 20 ug/ml after 72 hrs by sulforhodamine B method; format: functional; details: read-out: Activity
Outline: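 Sulforhodamine B assay. KB or MCF7 cells plated with samples and held 72 h at 37 °C, 5% CO₂. Fixed 1 h in 10% trichloroacetic acid, stained with 0.4% SRB in 1% acetic acid, dye taken up in 10 mM Tris.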

[8] = target: T4, Nitric oxide synthase, inducible (Mus musculus) (UniProt P29477); assay: Inhibition of iNOS-mediated nitric oxide production in mouse RAW 264.7 cells at 34 uM pretreated 30 mins measured after 20 hrs by Griess reaction method relative to control; format: cell-based
T4 sequence (whole entry): T3 sequence (P29477 whole entry)
Outline: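 RAW 264.7 macrophages seeded at 1 × 10⁵ cells/well for 24 h. Compounds in phenol red-free DMEM added 30 min before LPS (1 μg/mL), then 20 h further incubation. Nitrite in medium measured by Griess reagent at 540 nm against a sodium nitrite standard curve; inhibition at 34 μM.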

Aromatase = target: T5, Aromatase (Homo sapiens, UniProt P11511); details: read-out: INH
T5 sequence (P11511 whole entry): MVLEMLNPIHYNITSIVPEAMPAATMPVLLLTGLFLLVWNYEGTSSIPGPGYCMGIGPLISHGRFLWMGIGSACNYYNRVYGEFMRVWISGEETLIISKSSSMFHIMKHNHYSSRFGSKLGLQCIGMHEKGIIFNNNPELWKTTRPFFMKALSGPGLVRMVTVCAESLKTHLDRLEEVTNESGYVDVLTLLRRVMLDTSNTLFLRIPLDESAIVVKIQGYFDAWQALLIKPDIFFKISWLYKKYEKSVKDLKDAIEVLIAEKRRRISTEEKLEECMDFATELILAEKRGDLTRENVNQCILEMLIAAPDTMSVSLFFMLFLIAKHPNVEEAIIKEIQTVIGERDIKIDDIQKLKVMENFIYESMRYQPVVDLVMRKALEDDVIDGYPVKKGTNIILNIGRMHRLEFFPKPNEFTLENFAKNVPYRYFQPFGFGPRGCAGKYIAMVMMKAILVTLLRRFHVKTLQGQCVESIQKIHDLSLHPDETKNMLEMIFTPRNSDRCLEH

RAW264.7 [9] = assay: Inhibition of LPS-induced COX2 expression in mouse RAW264.7 cells at 34 uM treated 15 mins before LPS challenge measured after 18 hrs by Western blotting relative to control; format: functional; outline: as §1
[10] = target: NAD(P)H dehydrogenase [quinone] 1 (Mus musculus) (UniProt Q64669); assay: Induction of quinone reductase 1 in mouse Hepa 1c1c7 cells assessed as drug level required to double enzyme activity by MTT assay
[11] = target: T4, Nitric oxide synthase, inducible (Mus musculus); assay: Inhibition of iNOS-mediated nitric oxide production in LPS-stimulated mouse RAW 264.7 cells at 34 uM pretreated 30 mins before LPS challenge measured after 20 hrs by Griess reaction method relative to control; format: cell-based
[12] = Antioxidant activity assessed as nitric oxide scavenging activity at 60 uM; format: functional
Outline: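 Compounds diluted tenfold in PBS and incubated with sodium nitroprusside (final compound 60 μM, SNP 5 mM) for 3 h at room temperature. Nitrite measured by Griess reagent, absorbance 540 nm. % inhibition given as average of triplicates ± standard deviation.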

[13] = Antioxidant activity assessed as DPPH scavenging activity at 340 uM after 30 mins; format: functional

Sequence of NAD(P)H dehydrogenase [quinone] 1 (Mus musculus) (Q64669 whole entry): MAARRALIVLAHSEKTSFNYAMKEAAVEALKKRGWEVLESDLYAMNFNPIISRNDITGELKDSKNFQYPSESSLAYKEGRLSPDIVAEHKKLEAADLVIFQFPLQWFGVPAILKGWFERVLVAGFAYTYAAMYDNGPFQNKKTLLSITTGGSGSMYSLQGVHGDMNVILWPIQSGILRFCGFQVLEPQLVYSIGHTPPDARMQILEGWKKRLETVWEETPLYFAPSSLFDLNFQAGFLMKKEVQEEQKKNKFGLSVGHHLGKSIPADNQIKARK

Row | SMILES | inhibition (RAW264.7 [1]) | Activity (HL-60) [%] | inhibition (RAW264.7 [2]) | Activity (HEK293 [3]) | Drug uptake (MCF7) [pmol] | inhibition [4] [%] | pIC50 [5] | inhibition (HEK293 [6]) [%] | pIC50 [7] | viability at 20 µg/mL (KB) [%] | Activity [8] | inhibition at 34 µM (Aromatase) [%] | fold change (FC) (RAW264.7 [9]) | CD [10] [µM] | inhibition [11] [%] | Activity [12] [%] | inhibition [13] [%]
1 | Oc1ccc(/C=C/c2cc(O)cc(O)c2)cc1 [RESVERATROL] | Active | 24.9 | inactive | Non-toxic | 54.7 | 75.2 | 5.18 | 75.7 | 4.82 | 47.8 |  |  |  |  |  |  | 
2 | O=S(=O)([O-])Oc1ccc(/C=C/c2cc(O)cc(OS(=O)(=O)[O-])c2)cc1.[K+].[K+] |  |  | inactive | Non-toxic |  | 23.3 |  | 53.4 |  |  | inactive | 22.5 | 0.6 | > 10.1 | 41.7 | 0 | 6.8
